Experimental findings from ChEMBL document CHEMBL4680073, “Total Synthesis of Laspartomycin C and Characterization of Its Antibacterial Mechanism of Action” (J Med Chem, 2016) are described below.

Structures are written as SMILES. ≈ marks a conversion by molar mass, not a printed value. Calls of active or inactive are those of the source. The calls are words filed in the database; no cut-off is given here. Bridge positions count the residues as written; N and C are the ends. Square brackets hold non-standard residues; d marks the D form. Peptide text beside a SMILES is read from it. * marks the point of attachment. Tetradecenoyl(2E,13-Me) = CC(C)CCCCCCCCC/C=C/C(=O)*; d(aThr) = C[C@@H](O)[C@@H](N)C(=O)O; dPip = O=C(O)[C@H]1CCCCN1; Dap = NC[C@H](N)C(=O)O A value given as a limit tells only on which side of the number the result lay.

Assay [1] concerns Staphylococcus aureus. Briefly: Antibacterial activity against Staphylococcus aureus ATCC 29213 assessed as inhibition of bacterial growth incubated for 16 hrs by broth microdilution assay. Type of assay: functional. The method in brief: (§1)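 MICs were read in µg/mL against indicator strains S. aureus 29213 and S. simulans 22. The growth medium was supplemented with Ca2+ at 5.0 or 10 mM.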
A general note: Dilution methods test growth across graded concentrations, often in twofold steps.

For assay [2], the system named is Staphylococcus aureus. Briefly: Antibacterial activity against Staphylococcus aureus ATCC 29213 assessed as inhibition of bacterial growth incubated for 16 hrs in presence of 10 mM Ca2+ by broth microdilution assay. Type of assay: functional. The method in brief:
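MIC, read in µg/mL, was determined in growth medium supplemented with Ca2+ at a final 10 mM. The same strain was also tested at 5 mM Ca2+ to check how calcium level affects the MIC.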

The subject of assay [3] is Staphylococcus simulans. Briefly: Antibacterial activity against Staphylococcus simulans 22 assessed as inhibition of bacterial growth incubated for 16 hrs in presence of 5 mM Ca2+ by broth microdilution assay. Type of assay: functional. A digest of the protocol: as §1
Assay [4] deals with Staphylococcus simulans. Kind of assay: Antibacterial activity against Staphylococcus simulans 22 assessed as inhibition of bacterial growth incubated for 16 hrs in presence of 10 mM Ca2+ by broth microdilution assay. It counts as functional. A digest of the protocol: as §1
The nature of assay [5]: Binding affinity to undecaprenyl phosphate (C55-P) in large unilamellar vesicles comprising 1,2-dioleoyl-sn-glycero-3-phosphocholine containing 1.5 mol % C55-P by ITC analysis. A digest of the protocol:
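Isothermal titration calorimetry: DOPC vesicles containing 1.5 mol% C55-P were titrated into the antibiotic solution in HEPES buffer with CaCl2. Heat was plotted against molar ratio.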

Assay [6] concerns Staphylococcus aureus. Briefly: Induction of UDP-MurNAc-pentapeptide accumulation in Staphylococcus aureus ATCC 29213 at 10 times MIC incubated for 60 mins by HPLC analysis. Type of assay: functional.
For assay [7], the system named is Staphylococcus simulans. Kind of assay: Antibacterial activity against Staphylococcus simulans 22 assessed as inhibition of bacterial growth incubated for 16 hrs in presence of C55-P by broth microdilution assay. It counts as functional, organism-based. A digest of the protocol:
(§2)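 The antibiotic was pre-incubated with the cell wall precursor (e.g. UDP-GlcNAc, C55-PP, C55-P) before being given to the bacteria, with vancomycin as positive control.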

In assay [8] the test system is Staphylococcus simulans. Kind of assay: Antibacterial activity against Staphylococcus simulans 22 assessed as inhibition of bacterial growth incubated for 16 hrs in presence of C55-PP by broth microdilution assay. Type of assay: functional, organism-based. A digest of the protocol:
as §2

Assay [9] has as its system Staphylococcus simulans. Kind of assay: Antibacterial activity against Staphylococcus simulans 22 assessed as inhibition of bacterial growth incubated for 16 hrs in presence of C15-PP by broth microdilution assay. Type of assay: functional, organism-based. A digest of the protocol: as §2
For assay [10], the system named is Staphylococcus simulans. Kind of assay: Antibacterial activity against Staphylococcus simulans 22 assessed as inhibition of bacterial growth incubated for 16 hrs in presence of C15-P by broth microdilution assay. It counts as functional, organism-based. The method in brief:
as §2

Assay [11] can be described thus: Binding affinity to undecaprenyl phosphate (C55-P) at 0.5 to 2 equiv in Ca2+-containing buffer incubated for 2 hrs by TLC-based binding assay. Conditions: dose 0.5-2 equiv.
Assay [12] is described as follows: Binding affinity to lipid II at 0.5 to 2 equiv in Ca2+-containing buffer incubated for 2 hrs by TLC-based binding assay. The following applies: dose 0.5-2 equiv.
Assay [13] is described as follows: Binding affinity to undecaprenyl phosphate (C55-P) assessed as reduction in lipid II synthesis at 0.5 to 2 equiv in presence of UDP-GlcNAc, UDPMurNAc-pentapeptide and Micrococcus flavus membrane vesicles and measured after 2 hrs by TLC analysis. The following applies: dose 0.5-2 equiv. A digest of the protocol: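 C55-P was pre-treated with the antibiotic over a range of concentrations. UDP-GlcNAc, UDP-MurNAc-pentapeptide and M. flavus membrane vesicles containing MraY and MurG were then added, and lipid II formation was monitored.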

Turning to `CC[C@H](C)[C@@H]1NC(=O)[C@@H]([C@@H](C)O)NC(=O)CNC(=O)[C@H](CC(=O)O)NC(=O)CNC(=O)[C@H](CC(=O)O)NC(=O)CNC(=O)[C@H]2CCCCN2C(=O)[C@@H](NC(=O)[C@H](CC(=O)O)NC(=O)/C=C/CCCCCCCCCC(C)C)CNC(=O)[C@@H]2CCCN2C1=O` ({Tetradecenoyl(2E,13-Me)}-D[Dap][dPip]GDGDG[d(aThr)]IP; lactam 2-C), the minimal inhibitory concentration (MIC) (commonly the least concentration at which growth counts as inhibited) was 4 µg/mL (≈ 3.21 µM) in the assay with Staphylococcus aureus [1], 2 µg/mL in the assay on Staphylococcus aureus [2], 4 µg/mL in the assay with Staphylococcus simulans [3] and not above 1 µg/mL in the assay with Staphylococcus simulans [4]. Moreover, the Kd (in general, the constant that tells how readily two partners part at equilibrium) in assay [5] is 7.3 nM. The outcome (with Staphylococcus aureus [6]; in the assay on Staphylococcus simulans [9]; in assay [11]) was Active. The result (in the assay on Staphylococcus simulans [7]; with Staphylococcus simulans [8]; with Staphylococcus simulans [10]; in assay [12]) was inactive. Moreover, in assay [13], the Activity result was “Dose-dependent effect”.

As to `CCCCCCCCCC(=O)N[C@@H](Cc1c[nH]c2ccccc12)C(=O)N[C@H](CC(N)=O)C(=O)N[C@@H](CC(=O)O)C(=O)N[C@@H]1C(=O)NCC(=O)N[C@@H](CCCN)C(=O)N[C@@H](CC(=O)O)C(=O)N[C@H](C)C(=O)N[C@@H](CC(=O)O)C(=O)NCC(=O)N[C@H](CO)C(=O)N[C@@H]([C@@H](C)CC(=O)O)C(=O)N[C@@H](CC(=O)c2ccccc2N)C(=O)O[C@@H]1C`, the minimum inhibitory concentration (MIC) with Staphylococcus aureus [1] is 0.25 µg/mL (≈ 0.154 µM); in the assay on Staphylococcus aureus [2], 0.125 µg/mL; in the assay on Staphylococcus simulans [3] it was 0.031 µg/mL; with Staphylococcus simulans [4], not above 0.031 µg/mL.
